Screening results (PubChem)
The list is not random: actives were taken first. Their share in the collection is about 1.9%.
MsrA inh = bovine MsrA inhibition; AID 651718; purified bovine MsrA, absorbance read-out; inhibition, % at 15.5 µM; actives 0.75% (n = 360,000); in the data active means inhibition above about 4.5%;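 further: 0% = vehicle wells with enzyme and 100% = reference inhibitor wells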
aDG glyco act = alpha-DG glycosylation activation; actives 0.22% (n = 360,000); Pro5-aDG cells, alpha-DG glycosylation AlphaScreen (IIH6); 0% Pro5, 100% B10-LARGE cell signal; activation, % at 10 µM; AID 624168;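 active means activation of at least 8% versus controls, or a plate z-score of at least 8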;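 further: Pro5 are CHO cells carrying HIG-tagged alpha-DG that lacks glycosylation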
Glyco luc inh = N-linked glycosylation inhibition; AID 588692; D54 ERlucT glycosylation luciferase reporter, 24 h; percent of 100 nM tunicamycin response; actives 0.23% (n = 360,000); reporter increase, % at 12.5 µM;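 active means mean luciferase reporter signal, scaled so untreated is 0 and the glycosylation-blocking control 100, at or above a set limit in every replicate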;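 further: luciferase carries N-glycosylation sites so blocking glycosylation raises the light; 0% = median of neutral control wells and 100% = median of 100 nM tunicamycin wells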
UCH37 DUB inh = blocks the human deubiquitinase UCH37; Q9Y5K5; actives 0.33% (n = 330,000); AID 588478; purified proteasome/UCH37, Ub-AMC cleavage fluorescence; inhibition, % (concentration not given with the values);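 active means mean inhibition over replicate wells above about 20%, limit read from the data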;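 further: 0% = compound-free wells with enzyme and 100% = wells lacking proteasome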
Target sequence (Q9Y5K5 whole entry, looked up): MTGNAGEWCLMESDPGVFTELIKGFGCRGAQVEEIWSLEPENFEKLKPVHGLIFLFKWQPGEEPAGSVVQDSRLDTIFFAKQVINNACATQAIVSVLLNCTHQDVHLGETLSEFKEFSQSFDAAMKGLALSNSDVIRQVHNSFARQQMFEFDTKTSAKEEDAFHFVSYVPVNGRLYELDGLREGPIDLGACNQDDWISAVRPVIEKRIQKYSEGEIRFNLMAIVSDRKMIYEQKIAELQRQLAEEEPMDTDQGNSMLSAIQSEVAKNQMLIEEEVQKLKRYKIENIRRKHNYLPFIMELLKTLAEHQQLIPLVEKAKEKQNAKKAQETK
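Material: human UCH37 enzyme supplied as purified proteasome complex / Amount: 0.15 nM proteasome as dispensed / Buffer or medium: pH 7.4 Tris-HCl (50 mM) with ovalbumin, ATP-MgCl2, DTT / Times: preincubation 30 min, reaction 25 min, room temperature / Technique: AMC fluorescence from Ub-AMC cleavage, excitation 355 nm, emission 460 nm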
bovine MsrA act = bovine methionine sulfoxide reductase A activation. purified bovine MsrA, absorbance read-out. activation, % at 10.6 µM. actives 0.3% (n = 360,000); in the data active means activation above about 7.5%;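 further: 0% = vehicle and 100% = reference activator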
Vif imaging = inhibitors of HIV Vif | HEK293T cells, Vif self-association by quenched fluorescence, imaging, 24 h | inhibition, % at 7.49 µM | actives 0.35% (n = 340,000); in the data active means inhibition above about 50%, passing the limit was not always enough
Active calls of the source: *; ! = a repeat was not active.

What do the screens show for `O=C(NC1CC1)C1=C[C@@H](C2CC2)C[C@@H](OCCCCO)O1`?
MsrA inh: -1; aDG glyco act: 0; Glyco luc inh: 2; UCH37 DUB inh: 23*; bovine MsrA act: 0; Vif imaging: 3

Results for CCNC(=O)c1cc2c(=O)n3cccc(C)c3nc2n(CCc2ccccc2)c1=N ?
MsrA inh: 1; aDG glyco act: 1; Glyco luc inh: 46*; UCH37 DUB inh: inactive; bovine MsrA act: -4

What do the screens show for `COCCCNC(=S)NN=Cc1ccc(O)cc1`?
UCH37 DUB inh: 5

Results for O=C(Nc1ccc(Oc2c(F)c(F)c(F)c(F)c2F)cc1)OC1CCN2Cc3ccccc3N=C12 (stereo unspecified) ?
aDG glyco act: 0; Glyco luc inh: 29*; bovine MsrA act: -2; Vif imaging: -9

How did O=C(NCCN1C(=O)S/C(=C/c2ccccc2)C1=O)C1CCCN1C(=O)c1cccs1 (stereo unspecified) do in these assays?
MsrA inh: 2; aDG glyco act: 0; Glyco luc inh: 0; UCH37 DUB inh: 1; bovine MsrA act: -5; Vif imaging: -5

Results for COc1ccc(-c2cc(C(=O)NN=Cc3cccnc3)c3cc(C)cc(C)c3n2)cc1 ?
UCH37 DUB inh: inactive

Results for Cc1cc(NC(=O)NC2(C(F)(F)F)Oc3ccc(Cl)cc3O2)no1 (stereo unspecified) ?
aDG glyco act: 0; Glyco luc inh: -10; UCH37 DUB inh: 5; bovine MsrA act: -14; Vif imaging: 105*

What do the screens show for `CN(C)CCCNCCCNC(=O)c1ccco1`?
MsrA inh: -1; aDG glyco act: 0; Glyco luc inh: 6; UCH37 DUB inh: 1; bovine MsrA act: -4; Vif imaging: 65*!

Results for CC(=NNC(=O)Cc1c(F)cccc1Cl)c1cccnc1 ?
UCH37 DUB inh: 4

What do the screens show for `N#C/C(=C\Nc1ccc2cn[nH]c2c1)c1nc(-c2ccc(Cl)cc2)cs1`?
MsrA inh: 1; aDG glyco act: -1; Glyco luc inh: -8; bovine MsrA act: -2; Vif imaging: -4

Results for CCCS(=O)(=O)N1CCCC(C(=O)NCCCN2CCN(c3ccccc3F)CC2)C1 (stereo unspecified) ?
MsrA inh: 1; aDG glyco act: 0; Glyco luc inh: -1; UCH37 DUB inh: 6; bovine MsrA act: 3; Vif imaging: 59*

How did Cc1sc2ncnc(Sc3nnnn3-c3ccccc3)c2c1C do in these assays?
MsrA inh: 0; aDG glyco act: 1; Glyco luc inh: -4; UCH37 DUB inh: -13; bovine MsrA act: -3

What do the screens show for `CCc1nc(NC(=O)c2sc(C)nc2C)sc1C(=O)OC`?
MsrA inh: 4.6*; aDG glyco act: 0; Glyco luc inh: 3; UCH37 DUB inh: 12; bovine MsrA act: -3; Vif imaging: -5

How did N=C1/C(=C/c2ccc(-c3cccc(C(=O)O)c3)o2)C(=O)N=C2SC(CC(=O)N3CCOCC3)=NN12 do in these assays?
MsrA inh: 2; aDG glyco act: 0; Glyco luc inh: 1; UCH37 DUB inh: 24*; bovine MsrA act: -13; Vif imaging: 0

Results for COc1ccccc1N1CCN(N=Cc2ccc(C)o2)CC1 ?
UCH37 DUB inh: 3

What do the screens show for `C/C=C/C=NNC(=O)CN(c1ccc(Br)cc1)S(=O)(=O)c1ccccc1`?
UCH37 DUB inh: 4

What do the screens show for `O=C(CNC(=O)c1cccc(Br)c1)NN=Cc1ccc[nH]1`?
UCH37 DUB inh: 0

How did O=C1/C(=N\S(=O)(=O)c2cccs2)C([n+]2cccc(Cc3ccccc3)c2)=C([O-])c2ccccc21 do in these assays?
aDG glyco act: 3.6*; Glyco luc inh: -18; UCH37 DUB inh: 11; bovine MsrA act: -7; Vif imaging: 0

Results for Cc1ccc(C(=O)Nc2cc(S(=O)(=O)N3CCOCC3)ccc2N2CCCC2)cc1 ?
MsrA inh: 1; aDG glyco act: 0; Glyco luc inh: 45*; bovine MsrA act: -3; Vif imaging: 0

How did Cc1ccc(C=NN2CCN(Cc3ccccc3)CC2)cc1 do in these assays?
UCH37 DUB inh: 1

What do the screens show for `N#C/C(=C(/O)c1ccccc1F)c1nc2cc(C(F)(F)F)ccc2s1`?
MsrA inh: 4.7*; aDG glyco act: 0; Glyco luc inh: 4; UCH37 DUB inh: 6; bovine MsrA act: -7; Vif imaging: -6

Results for COc1ccc(NC(=O)C2Cc3cccc(OC)c3OC2=NO)cc1 (stereo unspecified) ?
UCH37 DUB inh: 1

What do the screens show for `COc1cc(-c2cc3nc(NCCOc4ccccc4)ccn3n2)cc(OC)c1OC`?
MsrA inh: 0; aDG glyco act: 0; Glyco luc inh: 46*; bovine MsrA act: -2

What do the screens show for `COc1ccc(CCN(C)c2ncnc3sccc23)cc1OC`?
MsrA inh: 0; aDG glyco act: 0; Glyco luc inh: -1; UCH37 DUB inh: -1; bovine MsrA act: -2; Vif imaging: -1

How did C=CCNC(=S)NN=Cc1cn(C)c2ccccc12 do in these assays?
UCH37 DUB inh: 7

What do the screens show for `Cc1cccc(OCC(=O)NN=Cc2cn[nH]c2-c2ccc(Cl)c(Cl)c2)c1`?
UCH37 DUB inh: 2

Results for CCc1cc(C)cc(OCCOc2ccccc2C=NNC(C)=O)c1 ?
UCH37 DUB inh: -2

What do the screens show for `Cc1ccc(NC(=O)Cn2c(O)c(N=NC(=O)c3cc4ccccc4cc3O)c3ccccc32)cc1`?
MsrA inh: -1; aDG glyco act: -1; Glyco luc inh: -1; UCH37 DUB inh: 19; bovine MsrA act: -8; Vif imaging: 4

What do the screens show for `COC(=O)/C=C1\S/C(=N/NC(=O)c2ccc(OC)cc2)NC1=O`?
MsrA inh: 1; aDG glyco act: 0; Glyco luc inh: 1; UCH37 DUB inh: 13; bovine MsrA act: -2; Vif imaging: 2

What do the screens show for `O=C(NN=C/C(Br)=C/c1ccccc1)c1ccccc1[N+](=O)[O-]`?
UCH37 DUB inh: 5

What do the screens show for `COCCn1c(COc2ccccc2)nnc1SCC(N)=O`?
MsrA inh: -1; aDG glyco act: 0; Glyco luc inh: 2; UCH37 DUB inh: -3; bovine MsrA act: -3; Vif imaging: 60*

What do the screens show for `O=C1NC[C@H](Cc2ccccc2)N(C[C@H]2CCCN2C[C@H](Cc2ccccc2)N2C[C@H](Cc3ccc(O)cc3)N(CCc3ccccc3)C(=O)C2=O)C1=O`?
MsrA inh: 2; aDG glyco act: 0; Glyco luc inh: 37*; bovine MsrA act: -1

How did CCN(CC)C(=O)C(=O)NN=Cc1ccc(Br)cc1 do in these assays?
UCH37 DUB inh: 2

Results for COc1ccc2[nH]c(C(=O)N3CCN(Cc4ccccc4)CC3)cc2c1OC ?
MsrA inh: 0; aDG glyco act: 0; Glyco luc inh: 45*; UCH37 DUB inh: -3; bovine MsrA act: 0; Vif imaging: 1
